The subject of one test is TF-1. Kind of test: Cytotoxicity against human erythroleukemia TF1 cells. It is filed as functional, cell-based. The essentials:
(§1)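 Dose-response proliferation assay over 0.16 to 20 µM (final) in tissue-culture plates. Cells were incubated 72 h at 37 °C in 5% CO2, and inhibition was read as Alamar Blue conversion by fluorescence at excitation/emission 544/590 nm.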

A further test deals with BT-20. Kind of test: Cytotoxicity against human breast carcinoma, BT20 cells. It is filed as functional, cell-based. The essentials:
as §1

The test system of another test is MAT-Ly-Lu. The test is described as follows: Cytotoxicity against rat prostate carcinoma, MatLyLu cells. It is filed as functional, cell-based. The procedure, abridged:
as §1

For the next test, the system named is KHOS/NP. Kind of test: Cytotoxicity against human osteosarcoma, KHOS-NP cells. The test is classed as functional, cell-based. The essentials: as §1
Another test deals with A-431. The test is described as follows: Cytotoxicity against human epidermoid carcinoma, A431 cells. It is filed as functional, cell-based. The essentials: as §1
For the next test, the system named is A-375. The test is described as follows: Cytotoxicity against human melanoma, A375 cells. It is filed as functional, cell-based. The procedure, abridged:
as §1

The subject of another test is A549. The test is described as follows: Cytotoxicity against human lung carcinoma, A549 cells. The test is classed as functional, cell-based. The essentials:
as §1

For the next test, the system named is HCT-15. The test is described as follows: Cytotoxicity against human colon carcinoma, HCT15 cells. It is filed as functional, cell-based. The procedure, abridged: as §1
Another test has as its system HT-1376. Kind of test: Cytotoxicity against human bladder carcinoma, HT1376 cells. The test is classed as functional, cell-based. The essentials:
as §1

A further test has as its system PA-1. Kind of test: Cytotoxicity against human ovarian teratocarcinoma, PA1 cells. The test is classed as functional, cell-based. The procedure, abridged: as §1
For another test, the system named is HepG2. The test is described as follows: Cytotoxicity against human hepatoma, HEPG2 cells. It is filed as functional, cell-based. The procedure, abridged:
as §1

The next test relates to HEK293. Kind of test: Cytotoxicity against HEK293 cells. It is filed as functional, cell-based. The conditions noted are these: Homo sapiens. The essentials:
as §1

The next test deals with BUD-8. Kind of test: Cytotoxicity against human fibroblast, BUD8 cells. The test is classed as functional, cell-based. The essentials: as §1
The next test concerns Ramos. The test is described as follows: Cytotoxicity against human Burkitt lymphoma, RAMOS cells. It is filed as functional, cell-based. The procedure, abridged: as §1
The test system of another test is Daudi. The test is described as follows: Cytotoxicity against human Burkitt lymphoma, DAUDI cells. The test is classed as functional, cell-based. The essentials:
as §1

A further test deals with MES-SA. Kind of test: Cytotoxicity against human uterine sarcoma, MES-SA cells. The test is classed as functional, cell-based. The procedure, abridged: as §1
In a further test the test system is MES-SA/Dx5. Kind of test: Cytotoxicity against human uterine sarcoma, MES-SA-Dx5 cells derived from MES-SA. It is filed as functional, cell-based. The procedure, abridged:
as §1

The next test has as its system CTLL. Kind of test: Cytotoxicity against murine cytotoxic T cells, CTLL2. The test is classed as functional, cell-based. The conditions noted are these: Mus musculus. The essentials: as §1
For test [1], the species on record is Rattus norvegicus. Kind of test: Inhibition of blood vessel growth in rat aorta at 100 ug/mL. It is filed as functional. The essentials:
(§2)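 In vitro angiogenesis assay using rat aorta blood vessel fragments, with compounds dissolved in DMSO. The read-out is percent inhibition of blood vessel growth at each fixed test concentration.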

The species named for test [2] is Rattus norvegicus. The test is described as follows: Inhibition of blood vessel growth in rat aorta at 10 ug/mL. It is filed as functional. The essentials:
as §2

For test [3], the species on record is Rattus norvegicus. The test is described as follows: Inhibition of blood vessel growth in rat aorta at 1 ug/mL. The test is classed as functional. The essentials:
as §2

The species entered for test [4] is Rattus norvegicus. Kind of test: Inhibition of blood vessel growth in rat aorta at 0.1 ug/mL. It is filed as functional. The essentials: as §2

Take `COc1ccc(/C(=C\c2ccc(OC)c(OC)c2)CN2CCCC[C@@H]2C)cc1`: the IC50 in the test on TF-1, in the test with BT-20, in the test with MAT-Ly-Lu, in the test with KHOS/NP, in the test with A-431 and in the test with A-375 was > 20 µM in each case. The 50% inhibitory concentration (IC50) in the test with A549, in the test on HCT-15, in the test on HT-1376, in the test with PA-1, in the test on HepG2 and in the test with HEK293 was > 20 µM throughout. Besides, the IC50 in the test on BUD-8, in the test with Ramos, in the test with Daudi, in the test on MES-SA, in the test with MES-SA/Dx5 and in the test with CTLL was > 20 µM each time. 100 µg/mL produced 100% inhibition in the test filed under Rattus norvegicus [1]. The same compound gave an inhibition at 10 µg/mL in the test filed under Rattus norvegicus [2] of 43%. The same compound displayed an inhibition at 1 µg/mL in the test listed under Rattus norvegicus [3] of 68%. In addition, the inhibition at 0.1 µg/mL in the test filed under Rattus norvegicus [4] came out at 22%.
Turning to `COc1ccc2c(CN3CCCC[C@@H]3C)cc3cc(OC)c(OC)cc3c2c1`, the IC50 in the test with TF-1 worked out at 7.2 µM; in the test with BT-20 it was 10.2 µM; in the test with MAT-Ly-Lu it was 15 µM; in the test on KHOS/NP, 12.3 µM; in the test on A-431, 8.12 µM; in the test on A-375 it was 8.96 µM. Further, the IC50 was 11.2 µM in the test on A549; 7.82 µM in the test with HCT-15; 9.68 µM in the test with HT-1376; 7.38 µM in the test with PA-1; 8.12 µM in the test with HepG2; 15.5 µM with HEK293. Moreover, the IC50 in the test with BUD-8 was > 20 µM; in the test on Ramos, > 20 µM; with Daudi it was 9.08 µM; with MES-SA it was 10.1 µM; in the test with MES-SA/Dx5 it was 11.7 µM; with CTLL, 7.61 µM. The inhibition at 100 µg/mL in the test filed under Rattus norvegicus [1] was 100%. Further, the inhibition at 10 µg/mL in the test filed under Rattus norvegicus [2] was 100%. The inhibition at 1 µg/mL in the test filed under Rattus norvegicus [3] turned out to be 42%. The inhibition at 0.1 µg/mL in the test listed under Rattus norvegicus [4] was 17%.
Take `COc1ccc(/C=C(/CN2CCCC[C@@H]2C)c2ccc(O)cc2)cc1OC`: the IC50 in the test on TF-1, in the test on BT-20, in the test on MAT-Ly-Lu, with KHOS/NP, in the test with A-431 and in the test with A-375 was > 20 µM in each case. In addition, the IC50 with A549, with HCT-15, in the test on HT-1376, in the test on PA-1, in the test with HepG2 and in the test on HEK293 was > 20 µM throughout. The IC50 in the test with BUD-8, with Ramos, in the test on Daudi, in the test on MES-SA, with MES-SA/Dx5 and in the test with CTLL was > 20 µM each time. Besides, in the test listed under Rattus norvegicus [1], 100 µg/mL produced 100% inhibition. For the same compound, in the test listed under Rattus norvegicus [2], the inhibition at 10 µg/mL is 42%. This compound also gave an inhibition at 1 µg/mL in the test filed under Rattus norvegicus [3] of 53%. In the test filed under Rattus norvegicus [4], testing at 0.1 µg/mL gave an inhibition of 31%.
In the case of `COc1ccc(/C(=C\c2ccc(OC)c(OC)c2)CN2CCCC[C@H]2C)cc1`, the IC50 in the test with TF-1, with BT-20, in the test with MAT-Ly-Lu, with KHOS/NP, in the test on A-431 and in the test on A-375 was > 20 µM each time. Further, the IC50 in the test with A549, with HCT-15, with HT-1376, in the test with PA-1, with HepG2 and with HEK293 was > 20 µM throughout. Further, the IC50 in the test on BUD-8, in the test with Ramos, in the test with Daudi, with MES-SA, in the test with MES-SA/Dx5 and in the test on CTLL was > 20 µM each time. In the test filed under Rattus norvegicus [1], this compound gave an inhibition at 100 µg/mL of 100%. In the test listed under Rattus norvegicus [2], at 10 µg/mL the inhibition was 62%. The compound further showed an inhibition at 1 µg/mL in the test listed under Rattus norvegicus [3] of 59%. The compound also registered an inhibition at 0.1 µg/mL in the test filed under Rattus norvegicus [4] of 36%.
On to `COc1ccc(/C=C(/CN2CCCC[C@H]2C)c2ccc(O)cc2)cc1OC`, for which the concentration for half-maximal inhibition (IC50) with TF-1, with BT-20, in the test on MAT-Ly-Lu, in the test on KHOS/NP, in the test with A-431 and in the test on A-375 was > 20 µM in each case. The IC50 with A549, with HCT-15, with HT-1376, with PA-1, in the test with HepG2 and with HEK293 was > 20 µM throughout. Moreover, the IC50 with BUD-8, in the test with Ramos, in the test on Daudi, in the test with MES-SA, in the test on MES-SA/Dx5 and with CTLL was > 20 µM in each case. Further, in the test filed under Rattus norvegicus [1], 100 µg/mL produced 100% inhibition. In the test filed under Rattus norvegicus [2], this compound gave an inhibition at 10 µg/mL of 65%. For the same compound, the inhibition at 1 µg/mL in the test filed under Rattus norvegicus [3] worked out at 43%.
Consider `COc1ccc2c(CN3CCCC[C@H]3C)cc3cc(OC)c(OC)cc3c2c1`, for which the IC50 turned out to be 7.65 µM in the test with TF-1; 10.9 µM in the test with BT-20; 15 µM in the test on MAT-Ly-Lu; 14 µM in the test with KHOS/NP; 8.09 µM in the test with A-431; 10.1 µM with A-375. The IC50 in the test on A549 stood at 12 µM; in the test on HCT-15, 8.33 µM; in the test with HT-1376, 9.51 µM; in the test on PA-1, 7.27 µM; in the test with HepG2, 7.27 µM; with HEK293 it was 17.1 µM. For the same compound, the IC50 is > 20 µM in the test on BUD-8; 15.5 µM with Ramos; 12 µM in the test on Daudi; 9.04 µM with MES-SA; 8.46 µM in the test on MES-SA/Dx5; 8.1 µM in the test with CTLL. In addition, in the test listed under Rattus norvegicus [2], 10 µg/mL produced 100% inhibition. The same compound returned an inhibition at 1 µg/mL in the test listed under Rattus norvegicus [3] of 48%. In the test listed under Rattus norvegicus [4], this compound showed an inhibition at 0.1 µg/mL of 29%.
With `COc1cc2cc(CN3CCCC[C@@H]3C)c3ccc(O)cc3c2cc1OC`, the IC50 in the test with TF-1 was 9.8 µM; with BT-20, 13.7 µM; in the test on MAT-Ly-Lu, > 20 µM; with KHOS/NP it was 15.4 µM; with A-431 it was 13.8 µM; in the test with A-375 it was 11.2 µM. Also, the IC50 with A549 was 16.6 µM; in the test on HCT-15, 8.41 µM; in the test with HT-1376 it was 8.31 µM; in the test with PA-1 it was 8 µM; in the test on HepG2, 8.33 µM; in the test with HEK293, 14.8 µM. The IC50 turned out to be 18.2 µM in the test on BUD-8; 18.2 µM in the test with Ramos; 13.5 µM in the test with Daudi; 14.1 µM in the test with MES-SA; 11.8 µM with MES-SA/Dx5; 9.09 µM in the test on CTLL. In the test listed under Rattus norvegicus [1], this compound had an inhibition at 100 µg/mL of 100%. Besides, the inhibition at 10 µg/mL in the test filed under Rattus norvegicus [2] worked out at 74%. The compound also had an inhibition at 1 µg/mL in the test filed under Rattus norvegicus [3] of 58%. In addition, at 0.1 µg/mL the inhibition in the test listed under Rattus norvegicus [4] was 35%.
For the compound `COc1cc2cc(CN3CCCC[C@H]3C)c3ccc(O)cc3c2cc1OC`, the IC50 in the test with TF-1 is 8.4 µM; with BT-20, 11.6 µM; with MAT-Ly-Lu, > 20 µM; in the test with KHOS/NP, 13.4 µM; with A-431 it was 20 µM; in the test on A-375, 9.38 µM. The IC50 in the test with A549 was found to be 15.2 µM; in the test with HCT-15, 7.97 µM; with HT-1376, 6.04 µM; with CTLL, 8.1 µM. In the test listed under Rattus norvegicus [1], the inhibition at 100 µg/mL was determined as 100%. This compound also gave an inhibition at 10 µg/mL in the test filed under Rattus norvegicus [2] of 85%. In the test filed under Rattus norvegicus [3], this compound registered an inhibition at 1 µg/mL of 47%. Moreover, the inhibition at 0.1 µg/mL in the test filed under Rattus norvegicus [4] turned out to be 18%.

For orientation: IC50 means the point on the concentration scale where inhibition reaches its midpoint. Read a low IC50 as inhibition by little substance. By inhibition is commonly meant the share of the control response that was lost under treatment. The low end stands for a weak effect, the high end for a strong effect.

Source of the values: ChEMBL document CHEMBL1148553, “C8c-C15 monoseco-analogues of the phenanthroquinolizidine alkaloids julandine and cryptopleurine exhibiting potent anti-angiogenic properties” (Bioorg Med Chem Lett, 2006).
